What was measured:
HeLa cells = experiment: Cytotoxicity; type: cell-based
NCI-60 cell panel = experiment: NCI-60 cell panel, Sulforhodamine B assay; type: cell-based; settings: NCI-60 panel
Outline: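 NCI-60 panel screen. Viability read by Sulforhodamine B staining of total protein, a measure of cell number rather than metabolic activity. Values are GI50, defined from the change in cell counts relative to the starting number of cells. Some panel lines were not tested.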

MA9.3 AML cell line = experiment: Cytotoxicity in MA9.3 AML cells; type: cell-based, human; settings: for therapeutic index: between MA9.3 AML cell line and non-cancerous human CD34+ blood stem/progenitor cells
[1] = test system: human CD34+ blood stem/progenitor cells; experiment: Cytotoxicity in normal CD34+ blood stem/progenitor cells; type: cell-based

Compound: CC(C)N(CCOc1ccc(O)cc1)c1ccccc1 [Compound 4]
- decrease in potency relative to compound 2 (HeLa cells): 3 fold

Compound: Oc1ccc(OCCN(CCOc2ccc(O)cc2)c2ccccc2)cc1 [Compound 5]
- potency relative to compound 3 (HeLa cells): potency doubled
- range of distribution of GI50 values (NCI-60 cell panel): 55 fold

Compound: CN(CCCOc1ccc(O)cc1)c1ccccc1 [Compound 7]
- range of distribution of GI50 values (NCI-60 cell panel): 53 fold

Compound: CN(C(=O)COc1ccc(O)cc1)c1ccccc1 [Compound 11]
- potency / anticancer cell activity (in words) (HeLa cells): anticancer cell activity was eliminated

Compound: CCOc1ccc(O)cc1 [Compound 12]
- potency / anticancer cell activity (in words) (HeLa cells): no potency

Compound: CN(CCCOc1ccccc1)c1ccccc1 [Compound 13]
- potency / anticancer cell activity (in words) (HeLa cells): complete loss of potency

Compound: CN(CCCBr)c1ccccc1 [Compound 14]
- potency / anticancer cell activity (in words) (HeLa cells): loss of potency

Compound: N.N.[Cl][Pt][Cl] [cisplatin]
- IC50 (MA9.3 AML cell line; MA9.3 AML cells): 14 ± 0.7 µM
- therapeutic index (MA9.3 AML cell line): 1.0 ± 0.2
- IC50 [1]: 15 ± 2 µM

Compound: COc1cccc2c1C(=O)c1c(O)c3c(c(O)c1C2=O)C[C@@](O)(C(=O)CO)C[C@@H]3O[C@H]1C[C@H](N)[C@H](O)[C@H](C)O1 [doxorubicin]
- therapeutic index (MA9.3 AML cell line): 0.9 ± 0.2

From publication PMC3677216 (Bioorganic & medicinal chemistry letters, 2013)
